Data set [1] deals with T1, 17-beta-hydroxysteroid dehydrogenase type 1 (Homo sapiens, UniProt P14061).
T1 sequence (P14061 whole entry): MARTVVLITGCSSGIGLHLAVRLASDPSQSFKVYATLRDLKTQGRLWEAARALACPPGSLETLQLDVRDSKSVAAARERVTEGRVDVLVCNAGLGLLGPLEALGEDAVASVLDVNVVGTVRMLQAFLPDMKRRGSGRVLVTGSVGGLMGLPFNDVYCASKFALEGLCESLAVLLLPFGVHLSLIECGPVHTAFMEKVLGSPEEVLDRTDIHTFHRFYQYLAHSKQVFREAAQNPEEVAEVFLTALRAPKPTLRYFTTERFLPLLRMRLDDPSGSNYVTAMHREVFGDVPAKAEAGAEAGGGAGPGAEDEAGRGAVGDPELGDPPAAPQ

For data set [2], the target named is T2, 17-beta-hydroxysteroid dehydrogenase type 2 (Homo sapiens, UniProt P37059).
T2 sequence (P37059 whole entry): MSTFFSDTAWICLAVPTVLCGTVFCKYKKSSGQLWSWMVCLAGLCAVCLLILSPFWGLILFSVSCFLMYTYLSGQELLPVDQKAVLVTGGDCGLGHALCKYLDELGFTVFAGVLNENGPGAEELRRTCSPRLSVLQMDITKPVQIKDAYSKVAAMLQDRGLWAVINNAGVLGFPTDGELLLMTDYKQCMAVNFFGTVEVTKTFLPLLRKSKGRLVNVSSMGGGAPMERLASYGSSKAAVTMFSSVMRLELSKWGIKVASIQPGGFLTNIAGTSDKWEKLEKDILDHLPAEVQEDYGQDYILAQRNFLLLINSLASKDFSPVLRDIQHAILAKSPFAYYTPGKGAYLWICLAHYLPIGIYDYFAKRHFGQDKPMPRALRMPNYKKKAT
Nature of the data set: Inhibition of human placental 17betaHSD2 by radiodetection assay. In short, it runs like this: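 Microsomal fraction from fresh human placenta (pellet after homogenisation and centrifugation). Incubated 20 min at 37 °C with NAD+ 1500 μM and unlabeled E2 plus [2,4,6,7-3H]E2 (500 nM final) in phosphate buffer 50 mM with 20% glycerol and 1 mM EDTA, 1% DMSO. Stopped with HgCl2 and ether-extracted. Substrate and product separated by HPLC with radiodetection. Mean of three determinations.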

In data set [3] the target is Cytochrome P450 3A4 (Homo sapiens, UniProt P08684). Nature of the data set: Inhibition of human hepatic CYP3A4. The data set is classed as ADME. The essentials:
(§1)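 Tested with commercial P450 inhibition kits, used following the manufacturer's instructions. Values reported as IC50.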

Data set [4] addresses Cytochrome P450 2D6 (Homo sapiens, UniProt P10635). Nature of the data set: Inhibition of human hepatic CYP2D6. The data set is classed as ADME. In short, it runs like this: as §1
Data set [5] concerns the target Cytochrome P450 2C19 (Homo sapiens, UniProt P33261). Nature of the data set: Inhibition of human hepatic CYP2C19. The data set is classed as ADME. In short, it runs like this:
as §1

Data set [6] in a line: Cmax in Wistar rat at 10 mg/kg, po. The data set is classed as ADME, organism-based. Further details: dose 10 mg/kg, route oral. The note with it: in vivo. In short, it runs like this: (§2)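 Male Wistar rats (300-330 g), jugular-vein cannulated under ketamine/xylazine anaesthesia, sampled while freely moving. Oral cassette dosing by feeding needle to four rats at 10 mg/kg in labrasol/water (1:1), 5 mL/kg. Blood taken at 0, 1, 2, 3, 4, 6, 8, 10 and 24 h postdose; plasma frozen at -20 °C and quantified by HPLC-MS/MS.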

Data set [7] in a line: Tmax in Wistar rat at 10 mg/kg, po. The data set is classed as ADME, organism-based. Further details: dose 10 mg/kg, route oral. The following applies: in vivo. The essentials: as §2
Data set [8] can be described thus: Terminal half life in Wistar rat at 10 mg/kg, po. Type of data set: ADME, organism-based. The note with it: in vivo, read-out: beta t1/2 (converted). On the set-up: dose 10 mg/kg, route oral. In short, it runs like this: as §2
The subject of data set [9] is Rattus norvegicus. Nature of the data set: AUC (0 to infinity) in Wistar rat at 10 mg/kg, po. The data set is classed as ADME, organism-based, Plasma. Further details: time infinity, dose 10 mg/kg, route oral. The note with it: in vivo. In short, it runs like this:
as §2

The subject of data set [10] is T47D. Nature of the data set: […] in human T47D cells assessed as inhibition of E2 formation in presence of E1.
The target in data set [11] is T3, Estrogen receptor (Homo sapiens) (UniProt P03372).
T3 sequence (whole entry): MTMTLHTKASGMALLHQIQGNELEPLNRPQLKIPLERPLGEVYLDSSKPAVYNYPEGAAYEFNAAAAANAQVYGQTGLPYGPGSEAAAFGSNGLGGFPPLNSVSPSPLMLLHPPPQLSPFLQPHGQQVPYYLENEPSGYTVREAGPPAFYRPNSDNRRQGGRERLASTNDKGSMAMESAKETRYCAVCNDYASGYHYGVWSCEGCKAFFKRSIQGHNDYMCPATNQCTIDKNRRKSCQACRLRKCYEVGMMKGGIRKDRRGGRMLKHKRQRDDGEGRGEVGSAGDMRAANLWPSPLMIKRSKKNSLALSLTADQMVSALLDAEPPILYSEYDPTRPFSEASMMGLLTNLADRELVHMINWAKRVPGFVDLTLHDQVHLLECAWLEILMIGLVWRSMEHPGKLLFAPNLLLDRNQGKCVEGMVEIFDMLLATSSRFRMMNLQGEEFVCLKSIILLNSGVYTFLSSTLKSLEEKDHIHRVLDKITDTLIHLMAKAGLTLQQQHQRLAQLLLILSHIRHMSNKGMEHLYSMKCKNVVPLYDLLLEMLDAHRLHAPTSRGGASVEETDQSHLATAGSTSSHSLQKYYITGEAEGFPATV
Nature of the data set: Agonist activity at ER in human T47D cells assessed as stimulation of cell proliferation. The data set is classed as functional, cell-based. In short, it runs like this: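 T-47D cells grown 48 h in phenol red-free RPMI 1640 with 5% DCC-FCS, insulin and supplements, then exposed to test compound at 100 nM final (1% ethanol) for 8 days. Medium and additive renewed every 2-3 days. E2 0.1 nM served as positive control, ethanol as negative. Viability read by MTT at 590 nm. Stimulation was expressed relative to E2-induced proliferation, mean of ≥3 independent experiments.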

The source made the active and inactive calls. No cut-off for these calls is given here.

Cytochrome P450 3A4, sequence (P08684 whole entry): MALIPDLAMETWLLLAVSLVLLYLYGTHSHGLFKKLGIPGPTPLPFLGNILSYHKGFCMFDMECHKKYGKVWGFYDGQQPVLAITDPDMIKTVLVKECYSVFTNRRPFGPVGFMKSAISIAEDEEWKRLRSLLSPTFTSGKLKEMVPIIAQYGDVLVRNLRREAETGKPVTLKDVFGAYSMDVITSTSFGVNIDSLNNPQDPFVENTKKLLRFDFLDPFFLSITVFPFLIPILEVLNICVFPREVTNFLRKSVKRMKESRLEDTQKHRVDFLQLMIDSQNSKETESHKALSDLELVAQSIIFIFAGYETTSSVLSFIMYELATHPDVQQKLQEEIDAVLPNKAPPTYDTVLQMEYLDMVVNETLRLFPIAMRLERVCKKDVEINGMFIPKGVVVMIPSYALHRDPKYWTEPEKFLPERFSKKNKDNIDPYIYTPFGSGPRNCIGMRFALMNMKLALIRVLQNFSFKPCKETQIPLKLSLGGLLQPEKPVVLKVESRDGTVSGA
Cytochrome P450 2C19, sequence (P33261 whole entry): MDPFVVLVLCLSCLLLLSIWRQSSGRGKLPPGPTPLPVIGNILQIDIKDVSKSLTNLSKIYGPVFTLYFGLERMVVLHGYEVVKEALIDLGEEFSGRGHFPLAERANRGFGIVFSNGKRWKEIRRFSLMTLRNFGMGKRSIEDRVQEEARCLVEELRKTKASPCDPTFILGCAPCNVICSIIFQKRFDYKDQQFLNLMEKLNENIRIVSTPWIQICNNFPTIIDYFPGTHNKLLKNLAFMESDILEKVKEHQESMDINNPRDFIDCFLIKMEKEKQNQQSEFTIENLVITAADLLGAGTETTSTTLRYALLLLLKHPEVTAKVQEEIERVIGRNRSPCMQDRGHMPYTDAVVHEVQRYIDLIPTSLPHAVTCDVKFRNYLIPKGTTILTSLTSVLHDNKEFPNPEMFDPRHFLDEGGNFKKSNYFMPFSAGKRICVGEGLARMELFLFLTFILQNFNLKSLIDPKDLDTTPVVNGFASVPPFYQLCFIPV
Cytochrome P450 2D6, sequence (P10635 whole entry): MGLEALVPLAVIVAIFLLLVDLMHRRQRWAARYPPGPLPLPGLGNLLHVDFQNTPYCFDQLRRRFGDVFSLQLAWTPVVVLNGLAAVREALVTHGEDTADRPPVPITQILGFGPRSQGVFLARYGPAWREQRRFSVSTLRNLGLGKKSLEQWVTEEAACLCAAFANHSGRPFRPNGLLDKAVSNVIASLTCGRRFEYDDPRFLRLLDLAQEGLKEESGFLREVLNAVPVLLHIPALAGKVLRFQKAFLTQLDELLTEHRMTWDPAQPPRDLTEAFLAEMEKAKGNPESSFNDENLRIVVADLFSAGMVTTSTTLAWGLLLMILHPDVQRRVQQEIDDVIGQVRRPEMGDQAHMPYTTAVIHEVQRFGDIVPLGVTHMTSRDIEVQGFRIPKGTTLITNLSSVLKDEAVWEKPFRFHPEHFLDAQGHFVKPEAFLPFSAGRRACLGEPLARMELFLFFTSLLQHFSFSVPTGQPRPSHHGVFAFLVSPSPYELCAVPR

One may read the IC50 as the midpoint of a concentration-inhibition curve. `Oc1cccc(-c2cc(-c3ccccc3)c(-c3cccc(O)c3)s2)c1` returned an IC50 in data set [1] of 493 nM.
As to `Oc1cccc(-c2ccc(-c3cccc(F)c3)s2)c1`, it took 1820 nM to reach half-maximal inhibition in [2] (IC50).
In [1], `N#Cc1ccc(-c2ccc(-c3cccc(O)c3)s2)cc1` gave an IC50 of over 1000 nM.
The same measure, in the same setting: next, `Cc1cc(-c2cnc(-c3cccc(O)c3)s2)ccc1O`: 143 nM.
In the case of `Cc1ccc(S(=O)(=O)NCc2cccc(-c3ccc(-c4cccc(O)c4)s3)c2)cc1`, the values for the IC50 in [1] and in data set [2] were 350 nM and 276 nM, respectively.
The Cmax is the highest concentration seen after dosing. In general, Tmax refers to the time from dosing to the highest level. Take `Oc1cccc(-c2ccc(-c3ccc(O)c(F)c3)s2)c1`: the IC50 in data set [1] was 8 nM; in [3], 820 nM; in data set [4], over 1500 nM; in data set [5] it was 1500 nM; in data set [10], 282 nM. In data set [6], the concentration peaked (Cmax) at 1390 ng/mL. For the same compound, the Tmax in data set [7] is 8 h. The half-life in data set [8] was 2.7 h. The compound also gave an AUC in [9] of 19407 ng/mL.
Turning to `Oc1cccc(-c2ccc(-c3ccc(O)c(F)c3)cc2)c1`, the IC50 turned out to be 123 nM in [1] and 872 nM in [2].
Taken in the same sequence, the figures for `Oc1cccc(-c2cc(-c3cccc(O)c3)c(-c3cccc(O)c3)s2)c1` were 119 nM and 188 nM.
For `CS(=O)(=O)Nc1cccc(-c2ccc(-c3cccc(O)c3)s2)c1`, the IC50 in data set [2] was 1570 nM.
The same measure, in the same setting: next, `Oc1cccc(-c2ccc(-c3ccc(F)cc3)s2)c1`: 3650 nM.
Consider `Nc1ccc(-c2ccc(-c3cccc(O)c3)s2)cc1`, for which the IC50 in data set [1] is over 5000 nM.
Turning to `Oc1ccc(-c2ccc(-c3ccc(O)c(O)c3)s2)cc1`, the IC50 in data set [1] was over 5000 nM.
On the same count and under the same terms, next, `Cc1ccc(-c2ccc(-c3ccc(O)cc3)s2)cc1O`: over 5000 nM.
As to `O=C(/C=C/c1cc(-c2ccc(-c3cccc(O)c3)s2)ccc1O)Nc1ccccc1`, the figures for the IC50 in data set [1] and in data set [2] were 427 nM and 468 nM, respectively.
With `CS(=O)(=O)NCc1cccc(-c2ccc(-c3cccc(O)c3)s2)c1`, in data set [1], the half-maximal inhibitory concentration (IC50) was over 1000 nM.
Regarding `Oc1ccc(-c2ccc(-c3cc(O)cc(F)c3)s2)cc1`, the IC50 in data set [1] worked out at 42 nM; in data set [2], 463 nM.
Taken in the same sequence, the figures for `Cc1cc(-c2cccc(O)c2)sc1-c1cccc(O)c1` were 567 nM and 856 nM.
For `Oc1cccc(-c2ccc(-c3ccc(O)c(O)c3)s2)c1`, the IC50 in [1] amounted to 402 nM.
In the case of `Oc1cccc(-c2ccc(-c3ccc(O)c(C(F)(F)F)c3)s2)c1`, the 50% inhibitory concentration (IC50) in data set [1] came to 38 nM; in data set [2] it was 97 nM.
The matching figures for `Cc1cc(-c2ccc(-c3cccc(O)c3)cc2)ccc1O`: 171 nM and 1250 nM.
Consider `Oc1cccc(-c2ccc(-c3ccc(O)c(-c4ccccc4)c3)s2)c1`, for which, in [1], the IC50 is over 5000 nM.
With `Oc1ccc(-c2ccc(-c3ccc(F)c(O)c3)s2)cc1`, the results for the IC50 in data set [1] and in data set [2] were 113 nM and 183 nM, respectively.
Taken in the same sequence, the figures for `Oc1cccc(-c2ccc(-c3ccc(F)c(F)c3)s2)c1` were 780 nM and 2640 nM.
The matching figures for `Oc1cccc(-c2cc(-c3ccc(O)c(F)c3)cs2)c1`: 64 nM and 510 nM.
Taken in the same sequence, the figures for `Oc1cc(-c2ccc(-c3ccc(O)c(F)c3)s2)ccc1F` were 17 nM and 218 nM.
Turning to `Cc1cc(-c2ccc(-c3cccc(O)c3)s2)ccc1O`, the IC50 in [1] was 46 nM; in [3] it was 500 nM; in data set [4], over 1500 nM; in data set [5], 940 nM; in data set [10], 426 nM. Also, the result in data set [11] was inactive. Besides, the peak level in data set [6] (Cmax) was 905 ng/mL. The Tmax in [7] is 4 h. Besides, the half-life in data set [8] is 3.8 h. This compound also came in with an AUC in data set [9] of 12275 ng/mL.
Turning to `O=C(CCc1cc(-c2ccc(-c3cccc(O)c3)s2)ccc1O)Nc1ccccc1`, the figures for the IC50 in data set [1] and in [2] were 620 nM and 982 nM, respectively.
Taken in the same sequence, the figures for `Cc1cc(O)cc(-c2ccc(-c3ccc(O)cc3)s2)c1` were 629 nM and 2580 nM.
Turning to `Oc1cccc(-c2ccc(-c3cc(F)c(O)c(F)c3)s2)c1`, the results for the IC50 in data set [1] and in [2] were 56 nM and 312 nM, respectively.
In turn, `Oc1cccc(-c2ccc(-c3ccc(S)cc3)s2)c1` showed a half-maximal inhibitory concentration (IC50) in data set [1] of over 5000 nM.
`Oc1cc(F)cc(-c2ccc(-c3ccc(O)c(F)c3)s2)c1`: the IC50 in [1] is 29 nM; in [2], 227 nM.
Taken in the same sequence, the figures for `CCOC(=O)/C=C/c1cc(-c2ccc(-c3cccc(O)c3)s2)ccc1O` were 130 nM and 502 nM.
In data set [1], `Oc1ccc(-c2cc(-c3cccc(O)c3)c(-c3cccc(O)c3)s2)cc1` showed an IC50 of over 1000 nM.
Take `Oc1cccc(-c2ccc(-c3ccc(F)c(O)c3)cc2)c1`: the IC50 in data set [1] stood at 51 nM; in data set [2] it was 253 nM.
Consider `Cc1cc(-c2csc(-c3cccc(O)c3)c2)ccc1O`, for which the IC50 in data set [1] is 64 nM; in data set [3], over 1500 nM; in [4], over 1500 nM; in data set [5], 1500 nM; in [10], 362 nM.

Values taken from ChEMBL document CHEMBL1154625, “New insights into the SAR and binding modes of bis(hydroxyphenyl)thiophenes and -benzenes: influence of additional substituents on 17beta-hydroxysteroid dehydrogenase type 1 (17beta-HSD1) inhibitory activity and selectivity” (J Med Chem, 2009).
